Reference: ChEMBL document CHEMBL4342493, “Design and Optimization of 3'-(Imidazo[1,2-a]pyrazin-3-yl)-[1,1'-biphenyl]-3-carboxamides as Selective DDR1 Inhibitors” (ACS Med Chem Lett, 2020)

Experiments:
[1] = target: Bcr/Abl fusion protein (Homo sapiens, UniProt P00519); assay: Inhibition of human recombinant full length His-tagged Bcr-Abl expressed in baculovirus expression system using tyrosine-2 peptide as substrate after 1 hr in presence of […] ATP by FRET based Z'-LYTE assay
Method in brief: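 FRET-based Z′-Lyte kinase assay for Bcr-Abl; IC50 values are means of three independent experiments, variations <20%.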

[2] = target: T1, Discoidin domain-containing receptor 2 (Homo sapiens, UniProt Q16832); assay: Inhibition of recombinant human GST-tagged DDR2 cytoplasmic domain (427 to 855 residues) expressed in baculovirus expression system using Fluorescein-poly GAT as substrate incubated for 1 hr in presence of ATP by LanthaScreen Eu kinase assay
T1 sequence (Q16832 whole entry): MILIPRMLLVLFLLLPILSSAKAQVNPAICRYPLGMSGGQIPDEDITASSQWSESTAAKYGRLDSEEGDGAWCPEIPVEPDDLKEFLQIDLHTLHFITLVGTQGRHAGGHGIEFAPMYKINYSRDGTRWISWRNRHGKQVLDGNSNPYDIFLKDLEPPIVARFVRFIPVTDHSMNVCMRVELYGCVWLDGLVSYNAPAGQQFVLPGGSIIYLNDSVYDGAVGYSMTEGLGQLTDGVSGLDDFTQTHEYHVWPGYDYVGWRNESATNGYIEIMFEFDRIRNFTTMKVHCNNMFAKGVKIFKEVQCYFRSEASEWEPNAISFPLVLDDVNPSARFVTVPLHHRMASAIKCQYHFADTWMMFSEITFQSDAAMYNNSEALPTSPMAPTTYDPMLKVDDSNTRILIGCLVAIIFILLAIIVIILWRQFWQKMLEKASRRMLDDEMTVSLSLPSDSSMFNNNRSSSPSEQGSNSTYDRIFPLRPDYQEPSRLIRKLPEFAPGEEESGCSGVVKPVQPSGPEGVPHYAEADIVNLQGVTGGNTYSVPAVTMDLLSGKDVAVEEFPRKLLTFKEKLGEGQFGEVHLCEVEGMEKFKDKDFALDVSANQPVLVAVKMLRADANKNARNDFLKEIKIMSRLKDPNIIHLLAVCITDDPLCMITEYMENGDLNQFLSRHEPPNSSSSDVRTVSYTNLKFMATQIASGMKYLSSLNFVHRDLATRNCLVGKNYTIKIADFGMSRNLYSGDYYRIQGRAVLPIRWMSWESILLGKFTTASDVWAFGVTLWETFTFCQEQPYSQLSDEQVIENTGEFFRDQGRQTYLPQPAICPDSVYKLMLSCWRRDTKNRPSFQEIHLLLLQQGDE
Method in brief: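 LanthaScreen Eu kinase assay for DDR2; IC50 values are means of three independent experiments, variations <20%.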

[3] = target: Epithelial discoidin domain-containing receptor 1 (Homo sapiens, UniProt Q08345); assay: Inhibition of recombinant human GST-tagged DDR1 catalytic domain (440 to 876 residues) expressed in baculovirus expression system using Fluorescein-poly GAT as substrate incubated for 1 hr in presence of ATP by LanthaScreen Eu kinase assay
Sequence of Epithelial discoidin domain-containing receptor 1 (Q08345 whole entry, the tested form may be a part): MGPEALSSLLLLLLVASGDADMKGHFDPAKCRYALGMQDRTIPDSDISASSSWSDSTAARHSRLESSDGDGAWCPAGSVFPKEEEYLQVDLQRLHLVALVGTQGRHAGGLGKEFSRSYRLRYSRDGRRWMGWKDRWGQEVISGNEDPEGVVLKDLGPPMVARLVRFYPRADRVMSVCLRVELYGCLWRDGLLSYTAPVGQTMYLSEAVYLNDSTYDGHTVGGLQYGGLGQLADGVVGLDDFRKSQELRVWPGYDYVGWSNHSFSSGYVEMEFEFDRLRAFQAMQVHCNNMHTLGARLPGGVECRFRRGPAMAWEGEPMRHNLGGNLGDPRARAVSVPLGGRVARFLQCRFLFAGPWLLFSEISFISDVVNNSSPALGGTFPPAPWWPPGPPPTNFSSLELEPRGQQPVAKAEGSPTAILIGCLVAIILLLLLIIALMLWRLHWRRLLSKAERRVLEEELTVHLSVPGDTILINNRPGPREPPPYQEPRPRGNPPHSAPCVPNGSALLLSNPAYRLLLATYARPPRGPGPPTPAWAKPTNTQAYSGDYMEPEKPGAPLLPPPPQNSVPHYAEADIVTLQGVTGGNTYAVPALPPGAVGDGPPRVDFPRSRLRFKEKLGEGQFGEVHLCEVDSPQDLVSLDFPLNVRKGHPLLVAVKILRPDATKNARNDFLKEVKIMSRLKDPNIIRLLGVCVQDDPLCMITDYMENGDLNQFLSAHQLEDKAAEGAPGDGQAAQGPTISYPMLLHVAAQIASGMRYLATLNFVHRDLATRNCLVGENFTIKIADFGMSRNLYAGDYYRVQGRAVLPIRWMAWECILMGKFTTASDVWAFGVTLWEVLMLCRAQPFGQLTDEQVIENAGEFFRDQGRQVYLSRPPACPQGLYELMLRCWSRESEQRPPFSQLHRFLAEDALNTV

[4] = target: Mast/stem cell growth factor receptor Kit (Homo sapiens, UniProt P10721); assay: Inhibition of human recombinant His-tagged c-Kit cytoplasmic domain (544 to 976 residues) expressed in baculovirus expression system using Ser/Thr 6 peptide as substrate after 1 hr in presence of 300 uM ATP by FRET based Z'-LYTE assay
Sequence of Mast/stem cell growth factor receptor Kit (P10721 whole entry, the tested form may be a part): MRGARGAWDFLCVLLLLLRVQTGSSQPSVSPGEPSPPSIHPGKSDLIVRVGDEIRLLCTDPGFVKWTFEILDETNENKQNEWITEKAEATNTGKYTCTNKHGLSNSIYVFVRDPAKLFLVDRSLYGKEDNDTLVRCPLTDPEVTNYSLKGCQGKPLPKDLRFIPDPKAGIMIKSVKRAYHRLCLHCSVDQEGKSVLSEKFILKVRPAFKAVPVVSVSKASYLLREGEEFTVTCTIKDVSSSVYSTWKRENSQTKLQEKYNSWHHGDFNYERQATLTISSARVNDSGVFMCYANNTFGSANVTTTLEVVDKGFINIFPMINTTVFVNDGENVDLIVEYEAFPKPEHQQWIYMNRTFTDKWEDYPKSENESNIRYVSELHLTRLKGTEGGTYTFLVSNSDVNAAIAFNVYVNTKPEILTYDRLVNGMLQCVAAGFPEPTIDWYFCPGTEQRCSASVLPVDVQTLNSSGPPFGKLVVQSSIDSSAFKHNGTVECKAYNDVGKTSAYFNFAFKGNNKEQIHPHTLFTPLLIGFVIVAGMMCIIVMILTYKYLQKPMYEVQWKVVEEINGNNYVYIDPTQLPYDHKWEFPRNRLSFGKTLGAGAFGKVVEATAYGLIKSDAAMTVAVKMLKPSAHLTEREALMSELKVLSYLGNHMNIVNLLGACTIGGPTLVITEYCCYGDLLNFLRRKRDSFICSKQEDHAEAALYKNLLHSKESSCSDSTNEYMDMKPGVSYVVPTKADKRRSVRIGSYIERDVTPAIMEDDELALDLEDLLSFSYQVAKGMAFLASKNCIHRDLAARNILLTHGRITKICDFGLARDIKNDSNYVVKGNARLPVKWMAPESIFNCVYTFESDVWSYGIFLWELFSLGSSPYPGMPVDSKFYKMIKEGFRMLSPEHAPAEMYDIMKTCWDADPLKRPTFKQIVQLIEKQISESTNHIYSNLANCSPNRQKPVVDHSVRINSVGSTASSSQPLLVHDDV

Sequence of Bcr/Abl fusion protein (P00519 whole entry, the tested form may be a part): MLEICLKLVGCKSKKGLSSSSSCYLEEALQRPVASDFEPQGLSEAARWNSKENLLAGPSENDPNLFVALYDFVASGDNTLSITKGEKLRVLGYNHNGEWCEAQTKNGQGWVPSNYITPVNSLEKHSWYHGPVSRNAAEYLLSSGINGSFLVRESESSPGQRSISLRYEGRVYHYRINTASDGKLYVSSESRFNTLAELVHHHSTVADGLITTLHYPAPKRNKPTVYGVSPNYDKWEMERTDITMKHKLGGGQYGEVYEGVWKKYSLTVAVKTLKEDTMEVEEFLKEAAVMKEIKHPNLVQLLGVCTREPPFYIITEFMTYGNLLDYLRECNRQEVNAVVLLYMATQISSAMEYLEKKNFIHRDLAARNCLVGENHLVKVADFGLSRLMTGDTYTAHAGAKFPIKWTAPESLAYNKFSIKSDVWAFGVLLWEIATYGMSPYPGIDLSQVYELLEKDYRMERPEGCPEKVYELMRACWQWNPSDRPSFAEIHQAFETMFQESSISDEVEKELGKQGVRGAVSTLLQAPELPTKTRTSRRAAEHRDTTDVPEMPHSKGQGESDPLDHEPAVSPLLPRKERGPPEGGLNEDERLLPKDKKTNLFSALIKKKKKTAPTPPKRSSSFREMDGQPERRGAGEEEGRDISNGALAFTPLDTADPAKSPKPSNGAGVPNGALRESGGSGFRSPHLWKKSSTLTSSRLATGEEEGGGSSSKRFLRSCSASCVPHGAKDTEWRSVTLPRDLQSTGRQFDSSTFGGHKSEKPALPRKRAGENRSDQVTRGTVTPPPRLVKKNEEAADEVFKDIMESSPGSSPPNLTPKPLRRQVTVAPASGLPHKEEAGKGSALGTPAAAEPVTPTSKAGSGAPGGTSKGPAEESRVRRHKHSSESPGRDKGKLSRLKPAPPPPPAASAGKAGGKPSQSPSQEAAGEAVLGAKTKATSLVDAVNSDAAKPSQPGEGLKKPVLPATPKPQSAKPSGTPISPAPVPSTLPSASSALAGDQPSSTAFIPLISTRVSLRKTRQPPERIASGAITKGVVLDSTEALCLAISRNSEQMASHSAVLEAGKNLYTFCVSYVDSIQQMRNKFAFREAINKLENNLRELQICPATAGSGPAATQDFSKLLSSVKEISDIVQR
Sequence of Bcr/Abl fusion protein (P11274 whole entry, further chain, the tested form may be a part): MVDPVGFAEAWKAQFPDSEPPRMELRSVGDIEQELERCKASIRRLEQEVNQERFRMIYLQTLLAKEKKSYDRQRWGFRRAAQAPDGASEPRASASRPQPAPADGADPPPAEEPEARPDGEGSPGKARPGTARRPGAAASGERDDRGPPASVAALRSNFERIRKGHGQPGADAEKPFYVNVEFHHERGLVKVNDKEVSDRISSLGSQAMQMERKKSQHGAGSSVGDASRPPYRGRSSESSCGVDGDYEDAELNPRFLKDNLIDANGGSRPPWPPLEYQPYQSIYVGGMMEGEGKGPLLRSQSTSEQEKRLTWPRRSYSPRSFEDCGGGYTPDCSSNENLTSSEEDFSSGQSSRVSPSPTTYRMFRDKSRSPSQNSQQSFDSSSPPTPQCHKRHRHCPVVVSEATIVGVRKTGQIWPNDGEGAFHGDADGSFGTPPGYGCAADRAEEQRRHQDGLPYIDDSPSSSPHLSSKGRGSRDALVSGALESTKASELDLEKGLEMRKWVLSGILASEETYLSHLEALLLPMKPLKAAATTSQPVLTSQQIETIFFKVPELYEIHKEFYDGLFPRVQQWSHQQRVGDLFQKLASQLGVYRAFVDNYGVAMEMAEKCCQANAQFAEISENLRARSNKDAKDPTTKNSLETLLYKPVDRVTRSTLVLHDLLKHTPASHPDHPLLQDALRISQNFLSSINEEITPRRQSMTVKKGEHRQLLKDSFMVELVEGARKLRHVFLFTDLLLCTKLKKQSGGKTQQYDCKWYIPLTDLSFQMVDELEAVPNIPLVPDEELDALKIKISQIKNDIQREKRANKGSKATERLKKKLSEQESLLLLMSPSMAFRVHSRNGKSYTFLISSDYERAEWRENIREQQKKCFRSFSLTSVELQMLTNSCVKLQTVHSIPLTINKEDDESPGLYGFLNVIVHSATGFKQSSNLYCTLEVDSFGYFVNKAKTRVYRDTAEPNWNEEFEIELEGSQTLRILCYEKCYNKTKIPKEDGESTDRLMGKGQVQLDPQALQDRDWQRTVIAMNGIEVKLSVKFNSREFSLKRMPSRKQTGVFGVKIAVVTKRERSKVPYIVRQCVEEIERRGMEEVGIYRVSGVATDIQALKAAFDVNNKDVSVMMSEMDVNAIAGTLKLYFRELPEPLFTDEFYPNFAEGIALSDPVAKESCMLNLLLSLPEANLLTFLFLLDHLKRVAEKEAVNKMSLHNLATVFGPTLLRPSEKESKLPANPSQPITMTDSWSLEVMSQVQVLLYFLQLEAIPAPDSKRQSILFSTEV

| IC50 [1] [nM] | IC50 [2] [nM] | IC50 [3] [nM] | IC50 [4] [nM] | SMILES |
| --- | --- | --- | --- | --- |
| > 10000 | > 5000 | 36.5 | > 10000 | CCc1ccc(C(=O)Nc2cc(C(F)(F)F)ccc2F)cc1-c1cc(C)cc(-c2cnc3cnccn23)c1 |
| > 10000 | 1080 | 21.3 | 8410 | CCc1ccc(C(=O)Nc2cccc(C(F)(F)F)c2)cc1-c1cc(Cl)cc(-c2cnc3cnccn23)c1 |
| > 10000 | 3230 | 42.3 | > 10000 | CCc1cc(-c2cc(C(=O)Nc3cccc(C(F)(F)F)c3)ccc2CC)cc(-c2cnc3cnccn23)c1 |
| 2220 | 725 | 10.4 | 2920 | CCc1ccc(C(=O)Nc2cccc(C(F)(F)F)c2)cc1-c1cccc(-c2cnc3cnccn23)c1 |
| > 10000 | > 5000 | 55.6 | > 10000 | CCc1ccc(C(=O)Nc2ccc(F)c(C(F)(F)F)c2)cc1-c1cc(C)cc(-c2cnc3cnccn23)c1 |
| > 10000 | 2630 | 66.9 | > 10000 | CCc1ccc(C(=O)Nc2cccc(C(F)(F)F)c2)cc1-c1cc(-c2cnc3cnccn23)cc(C(C)C)c1 |
| > 10000 | 1730 | 22.5 | > 10000 | CCc1ccc(C(=O)Nc2cccc(C(F)(F)F)c2)cc1-c1cc(C)cc(-c2cnc3cnccn23)c1 |
| 3700 | 1020 | 16.5 | 4990 | CCc1ccc(C(=O)Nc2cccc(C(F)(F)F)c2)cc1-c1cc(OC)cc(-c2cnc3cnccn23)c1 |
| 5640 | 947 | 15.6 | 3720 | CCc1ccc(C(=O)Nc2cccc(C(F)(F)F)c2)cc1-c1cc(C#N)cc(-c2cnc3cnccn23)c1 |
| 5340 | 1330 | 30.3 | 6590 | CCc1ccc(C(=O)Nc2cccc(C(F)(F)F)c2)cc1-c1cc(F)cc(-c2cnc3cnccn23)c1 |
| 1450 | 610 | 63.7 | > 10000 | CCc1ccc(C(=O)Nc2cccc(C(F)(F)F)c2)cc1-c1cc(-c2cnc3cnccn23)ccc1C |
| > 10000 | > 10000 | 108 | > 10000 | CCc1ccc(C(=O)Nc2cccc(C(F)(F)F)c2)cc1-c1ccc(C)c(-c2cnc3cnccn23)c1 |
| > 10000 | > 10000 | 92 | > 10000 | CCc1ccc(C(=O)Nc2cccc(C(F)(F)F)c2)cc1-c1cc(-c2cnc3cnccn23)cc(C(C)(C)C)c1 |
| 4990 | > 10000 | 1300 | 3980 | CCc1ccc(C(=O)Nc2ccc(C(F)(F)F)cc2)cc1-c1cccc(-c2cnc3cnccn23)c1 |

The next lines start with the compound.

| SMILES | IC50 [1] [nM] | IC50 [2] [nM] | IC50 [3] [nM] | IC50 [4] [nM] |
| --- | --- | --- | --- | --- |
| CCc1ccc(C(=O)Nc2cccc(C(F)(F)F)c2)cc1-c1cccc(-c2cnc3cnccn23)c1C | 1810 | 663 | 30.1 | 5980 |
| CCc1ccc(C(=O)Nc2cccc(CN3CCN(C)CC3)c2)cc1-c1cccc(-c2cnc3cnccn23)c1 | 989 | > 10000 | 357 | 4930 |
| CCc1ccc(C(=O)Nc2ccccc2)cc1-c1cccc(-c2cnc3cnccn23)c1 | 5120 | > 10000 | 4850 | 8990 |
| CCc1ccc(C(=O)Nc2cccc(C(F)(F)F)c2F)cc1-c1cc(C)cc(-c2cnc3cnccn23)c1 | > 10000 | > 5000 | 73.8 | > 10000 |
| CC(C)c1ccc(C(=O)Nc2cccc(C(F)(F)F)c2)cc1-c1cccc(-c2cnc3cnccn23)c1 | > 10000 | > 10000 | 1260 | 1690 |
| Cc1ccc(C(=O)Nc2cccc(C(F)(F)F)c2)cc1-c1cccc(-c2cnc3cnccn23)c1 | 237 | 135 | 9.2 | 72.4 |
| CCc1ccc(C(=O)Nc2cc(CN3CCN(C)CC3)cc(C(F)(F)F)c2)cc1C#Cc1cnc2ccnn2c1 | – | – | – | > 10000 |
| CCc1ccc(C(=O)Nc2ccccc2C(F)(F)F)cc1-c1cccc(-c2cnc3cnccn23)c1 | > 10000 | > 10000 | 4880 | > 10000 |
| CCc1ccc(C(=O)Nc2cc(CN3CCN(C)CC3)cc(C(F)(F)F)c2)cc1-c1cccc(-c2cnc3cnccn23)c1 | 437 | 66.1 | 8.7 to 9.6 | 620 |
| CCc1ccc(C(=O)Nc2cc(CN3CCN(C)CC3)cc(C(F)(F)F)c2)cc1-c1cccc(-c2cnc3ccnn3c2)c1 | > 10000 | 197 | 359 | > 10000 |
